Screens (PubChem BioAssay)
The list is not random: actives were taken first. Their share in the collection is about 2.5%.
MEKK2 mut-MEK5 – MEK5 binding signal on mutant MEKK2 PB1, primary screen, biochemical, multiplex bead flow cytometry, Alexa488-MEK5. 290,000 tested, 0.35% active. AID 1530, 2009. Alexa488-MEK5 binding to MEKK2 mutant. percent response, % at 10 µM; in the data active = percent response above about 24%, passing the limit was not always enough
MEKK3 PB1 HTS – modulators of MEKK3-MEK5 PB1 binding, primary screen, biochemical, wildtype MEKK3, multiplex bead flow cytometry, Alexa488-MEK5 | Mitogen-activated protein kinase kinase kinase 3 (Homo sapiens), Q99759 | bead-based flow cytometry, Alexa488-MEK5 binding to MEKK3; actives lie on both sides; 0 = blocked by unlabeled MEK5, 100 = vehicle | binding response (% of control), % at 10 µM | 290,000 tested, 1.4% active;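 active = binding response more than 3 SD above or below the average of its plate-row segment, actives on both sides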;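 also: Alexa488 bead fluorescence after subtracting the streptavidin-only scavenger bead signal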
Efflux pump mplx – inhibitors of Candida efflux pumps in yeast, primary screen, S. cerevisiae, Nile Red, multiplex | S. cerevisiae Candida pump triplex | inhibition, % at 10 µM | 330,000 tested, 0.44% active;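 active = plate passing quality check with inhibition over a set limit, or well fluorescence over plate mean plus 4 SD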;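 also: Nile Red retained in pooled yeast measured as flow cytometry median fluorescence; higher means more Nile Red kept so more efflux inhibition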
ABCB1 block – ABCB1 efflux pump inhibitors, primary screen, cell-based, multiplex, flow cytometry, ABCG2 counter-screen | AID 1326, 2008 | inhibition, % at 6.6 µM | ATP-dependent translocase ABCB1 (Homo sapiens), P08183 | CCRF-Adr cells, JC-1 efflux | 190,000 tested, 0.067% active; in the data active = inhibition above about 40%;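 also: higher value means more JC-1 retained so stronger ABCB1 efflux block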
Target sequence (P08183 whole entry, looked up): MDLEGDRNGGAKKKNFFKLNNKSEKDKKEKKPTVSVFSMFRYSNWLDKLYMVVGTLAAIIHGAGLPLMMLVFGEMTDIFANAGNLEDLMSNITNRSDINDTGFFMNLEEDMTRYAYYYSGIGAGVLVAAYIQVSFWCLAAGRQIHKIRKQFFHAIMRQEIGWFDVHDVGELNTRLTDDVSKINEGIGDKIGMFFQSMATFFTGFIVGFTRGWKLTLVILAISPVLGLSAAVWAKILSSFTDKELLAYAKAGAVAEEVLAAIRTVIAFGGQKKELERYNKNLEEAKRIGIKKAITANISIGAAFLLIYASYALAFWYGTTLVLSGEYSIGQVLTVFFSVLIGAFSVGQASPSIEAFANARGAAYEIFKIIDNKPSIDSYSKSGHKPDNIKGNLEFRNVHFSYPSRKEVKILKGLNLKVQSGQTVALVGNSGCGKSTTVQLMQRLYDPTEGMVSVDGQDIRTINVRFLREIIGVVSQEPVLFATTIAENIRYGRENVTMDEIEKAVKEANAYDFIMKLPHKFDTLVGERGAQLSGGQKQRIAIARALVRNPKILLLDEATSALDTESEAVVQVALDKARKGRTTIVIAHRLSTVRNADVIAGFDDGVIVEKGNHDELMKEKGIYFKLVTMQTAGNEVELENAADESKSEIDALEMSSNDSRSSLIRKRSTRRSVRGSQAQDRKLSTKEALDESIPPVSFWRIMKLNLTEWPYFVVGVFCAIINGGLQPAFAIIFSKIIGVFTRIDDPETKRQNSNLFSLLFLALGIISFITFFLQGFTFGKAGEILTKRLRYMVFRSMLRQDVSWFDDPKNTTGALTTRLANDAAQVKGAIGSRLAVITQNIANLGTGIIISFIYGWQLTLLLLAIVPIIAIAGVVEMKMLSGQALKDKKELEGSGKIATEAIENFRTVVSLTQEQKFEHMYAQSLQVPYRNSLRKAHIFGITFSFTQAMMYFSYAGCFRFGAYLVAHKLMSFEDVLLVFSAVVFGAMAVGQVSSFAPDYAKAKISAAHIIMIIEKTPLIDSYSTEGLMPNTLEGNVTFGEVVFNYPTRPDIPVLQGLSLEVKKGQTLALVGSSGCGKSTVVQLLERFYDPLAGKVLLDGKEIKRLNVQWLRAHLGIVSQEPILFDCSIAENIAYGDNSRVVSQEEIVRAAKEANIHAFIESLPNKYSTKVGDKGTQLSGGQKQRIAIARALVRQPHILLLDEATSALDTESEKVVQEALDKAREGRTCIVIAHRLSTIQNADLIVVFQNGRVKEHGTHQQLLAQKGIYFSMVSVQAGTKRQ
MEKK2wt PB1 HTS – modulators of MEK5 binding to wildtype MEKK2, primary screen, biochemical, multiplex bead flow cytometry, Alexa488-MEK5; Mitogen-activated protein kinase kinase kinase 2 (Homo sapiens), Q9Y2U5; Alexa488-MEK5 binding to MEKK2 WT; actives lie on both sides; binding response (% of control), % at 10 µM; 290,000 tested, 1.1% active; AID 1531, 2009; in the data active = binding response below about 67% or above about 130%
ABCG2 block – ABCG2 efflux pump inhibitors, primary screen, multiplex with ABCB1, IgMXP3 cells, flow cytometry; JC-1 efflux; inhibition, % at 6.6 µM; 190,000 tested, 0.1% active; AID 1325, 2008;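 active = inhibition above 80%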
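Incubation: cells with compound and JC-1, 10 min at 25 °C, rotating, no wash / Test system: IgMXP3 (ABCG2) plus far-red-tagged CCRF-Adr (ABCB1) cells / Compound dosing: one concentration, 6.6 µM final / Also added: JC-1 fluorescent substrate / Evaluation: efflux inhibition in percent versus controls / Detection: flow cytometry, 530 nm JC-1 signal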
ABCB1 single pt – ABCB1 efflux pump inhibitors, confirmation, cell-based, single point, ABCG2 counter-screen. shares compounds with ABCG2 block. CCRF-Adr cells, JC-1 efflux, flow cytometry. inhibition, % at 6.6 µM. 270 tested, 7% active. AID 1451, 2008;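 active = inhibition of pump activity above 50%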
ABCG2 single pt – ABCG2 efflux pump inhibitors, confirmation, single point, IgMXP3 cells, ABCB1 counter-screen paired. AID 1453, 2008. 270 tested, 6% active. JC-1 efflux, flow cytometry. shares compounds with ABCG2 block. inhibition, % at 6.6 µM;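 active = inhibition above 50%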
IgMXP3 fluor – compound autofluorescence in ABCG2-expressing IgMXP3 cells, confirmation, artefact control for ABC transporter inhibitor project, cell-based, 488/530 nm, flow cytometry. shares compounds with ABCG2 block. compound autofluorescence 488/530 nm; stronger effect = higher value. fluorescence at 6.6 µM. 270 tested, 30% active. AID 1480, 2009;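 active = fluorescence in ABCG2-expressing cells above the plate's control-well mean plus 3 SD, cut at about 15 in these data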
CCRF autofluor – compound autofluorescence in ABCB1-expressing CCRF-Adr cells, confirmation, artefact control for ABC transporter inhibitor project, cell-based, 488/530 nm, flow cytometry; shares compounds with ABCG2 block; compound autofluorescence 488/530 nm; stronger effect = higher value; fluorescence at 6.6 µM; 270 tested, 30% active; AID 1483, 2009;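 active = fluorescence beyond the plate control mean plus 3 SD, with a fluorescence-to-maximum score over 2, cut at about 25 in these data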
MEKK2wt confirm – modulators of MEK5 binding to wildtype MEKK2, confirmation, biochemical, single concentration, multiplex bead flow cytometry; shares compounds with MEKK3 PB1 HTS; Alexa488-MEK5 binding to MEKK2 WT; actives lie on both sides; binding response (% of control), % at 10 µM; 5,900 tested, 2.4% active; AID 1892, 2009; in the data active = binding response below about 16% or above about 210%; inactive = in between
MEKK2mut-MEK5 – mutant MEKK2 PB1-MEK5 binding signal retest – biochemical, single concentration, multiplex bead flow cytometry, confirmation | shares compounds with MEKK3 PB1 HTS | Alexa488-MEK5 binding to MEKK2 mutant | percent response, % at 10 µM | 5,900 tested, 2% active | AID 1893, 2009; in the data active = percent response mostly above about 71%, no sharp cut-off; inactive = mostly below about 38%;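 also: higher means compound restores mutant binding toward wildtype level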
MEKK3 confirm – MEKK3 wild-type PB1 binding to MEK5, inhibitors, confirmation, biochemical, bead multiplex flow cytometry, single concentration, wildtype; shares compounds with MEKK3 PB1 HTS; Alexa488-MEK5 binding to MEKK3; stronger effect = lower value; binding response (% of control), % at 10 µM; 5,900 tested, 1.8% active; AID 1894, 2009;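 active = binding response below 72% of control, or above a set upper limit, though filed actives all read lower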
Of the large screens only hits and unclear results are named; the others gave an inactive call (follow-up assays come after a bar, where shown); [ ] = another dose, or the depositor's remark.

COc1ccc(OCc2cc(C(=O)NC(C)Cc3cccnc3)no2)c(Cl)c1 (stereo not drawn)	none (no result: ABCB1 block, ABCG2 block)
O=c1c(/C=C(\O)c2ccccc2)nc2ccccc2n1-c1ccccc1	MEKK3 PB1 HTS 81[inhibitor], ABCB1 block 45, MEKK2wt PB1 HTS 58[inhibitor] | ABCB1 single pt inactive | ABCG2 single pt inactive | IgMXP3 fluor inactive | CCRF autofluor 77 | MEKK2wt confirm inactive | MEKK2mut-MEK5 inactive | MEKK3 confirm inactive
Cc1cccc2c1-c1sc(C(=O)N3CCCCC3)cc1CO2	none (no result: ABCB1 block, ABCG2 block)
O=C(N/N=C\c1cccnc1)c1ccccc1O	none (no result: ABCB1 block, ABCG2 block)
Nc1nonc1-c1nc2ccccc2n1CC(=O)N/N=C/c1ccc(-c2cccc(C(=O)O)c2)o1	none (no result: Efflux pump mplx)
CC[n+]1c(/C=C2\Sc3ccccc3N2C)ccc2cccc(C)c21	MEKK2 mut-MEK5 76, MEKK3 PB1 HTS 47[inhibitor], ABCG2 block 151 (no result: Efflux pump mplx, MEKK2wt PB1 HTS) | ABCB1 single pt inactive | ABCG2 single pt inactive | IgMXP3 fluor 273 | CCRF autofluor 535 | MEKK2wt confirm inactive | MEKK2mut-MEK5 inactive | MEKK3 confirm inactive
O=C1CCCN1c1nccs1	none
CCc1cccc(CC)c1NC(=O)c1cc(CN2C(=O)c3ccccc3C2=O)ccc1OC	ABCB1 block 57, ABCG2 block 96 | ABCB1 single pt inactive | ABCG2 single pt inactive | IgMXP3 fluor inactive | CCRF autofluor inactive
CCCCN1C(=O)/C(=C/C=C2\Oc3ccccc3N2CC)SC1=S	MEKK3 PB1 HTS 69[inhibitor], MEKK2wt PB1 HTS 35[inhibitor], ABCG2 block 89 (no result: Efflux pump mplx) | ABCB1 single pt inactive | ABCG2 single pt inactive | IgMXP3 fluor 162 | CCRF autofluor 423 | MEKK2wt confirm inactive | MEKK2mut-MEK5 inactive | MEKK3 confirm inactive
O=C(NC(=S)Nc1ccc(Cl)cn1)c1cc([N+](=O)[O-])ccc1N1CCOCC1	none (no result: ABCB1 block, ABCG2 block)
COc1ccc(CNC(=O)Cn2c(=O)n(CCC(=O)N3CCCCC3)c(=O)c3sccc32)cc1	none (no result: ABCB1 block, ABCG2 block)
COc1ccc(N(CC(O)Cn2c3ccccc3c3ccccc32)S(=O)(=O)c2ccccc2)cc1 (stereo not drawn)	none
CCOC(=O)c1sc2cc([N+](=O)[O-])cc(SCC(C)C)c2c1N	MEKK2 mut-MEK5 28, MEKK2wt PB1 HTS 16 | ABCB1 single pt inactive | ABCG2 single pt inactive | IgMXP3 fluor 82 | CCRF autofluor 129 | MEKK2wt confirm inactive | MEKK2mut-MEK5 inactive | MEKK3 confirm inactive
CCCN1C(=O)/C(=C/C=C2\N(CC)c3ccccc3C2(C)C)SC1=S	MEKK2 mut-MEK5 151, MEKK3 PB1 HTS 68[inhibitor], ABCB1 block 70 | ABCB1 single pt inactive | ABCG2 single pt inactive | IgMXP3 fluor 96 | CCRF autofluor 193 | MEKK2wt confirm inactive | MEKK2mut-MEK5 inactive | MEKK3 confirm inactive
CCCCNC(=S)N(C)/N=C/c1ccc(OCc2ccc(C(=O)OC)cc2)c(OC)c1	none
O=C1NC(c2ccc(-c3ccccc3[N+](=O)[O-])o2)C(C(=O)c2ccc(F)cc2)C(O)(C(F)(F)F)N1 (stereo not drawn)	ABCG2 block 88 | ABCB1 single pt inactive | ABCG2 single pt inactive | IgMXP3 fluor 15 | CCRF autofluor inactive
Nc1c(C(=O)C2CC2)sc2nc(-c3cccs3)cc(C(F)(F)F)c12	ABCB1 block 42, MEKK2wt PB1 HTS 59[inhibitor] | ABCB1 single pt inactive | ABCG2 single pt inactive | IgMXP3 fluor 92 | CCRF autofluor 271 | MEKK2wt confirm inactive | MEKK2mut-MEK5 inactive | MEKK3 confirm inactive
O=C(CNC(=O)c1ccccc1)Nc1cccc(C(F)(F)F)c1	MEKK2wt PB1 HTS 43[inhibitor], ABCG2 block active (no result: ABCB1 block) | ABCB1 single pt inactive | ABCG2 single pt inactive | IgMXP3 fluor 73 | CCRF autofluor 33
Oc1ccc2cccnc2c1	none
c1ccc(CN2CCN(c3nc(-c4ccccn4)nc4ccccc34)CC2)cc1	ABCB1 block 48 | ABCB1 single pt inactive | ABCG2 single pt inactive | IgMXP3 fluor inactive | CCRF autofluor inactive
COc1ccc(/C=N/NC(=O)c2cccnc2)cc1CN1CCN(c2ccc(F)cc2)CC1	ABCB1 block 45 | ABCB1 single pt inactive | ABCG2 single pt inactive | IgMXP3 fluor inactive | CCRF autofluor inactive
COCCNC(=O)/C(C#N)=C/c1c(F)cccc1Cl	none
C=CCN1C(=O)/C(=C\C=C2\N(C)c3ccccc3C2(C)C)SC1=S	MEKK3 PB1 HTS 75[inhibitor], ABCB1 block 61, ABCG2 block 189 (no result: MEKK2wt PB1 HTS) | ABCB1 single pt inactive | ABCG2 single pt inactive | IgMXP3 fluor 145 | CCRF autofluor 186 | MEKK2wt confirm inactive | MEKK2mut-MEK5 inactive | MEKK3 confirm inactive
